Most compounds without a hit are left out; they make up all but 0.95% or so of the library.
CAL PDZ FP-1 = blocks peptide binding to the human CAL PDZ domain; purified CAL PDZ, TMR-peptide fluorescence polarization, 1 h; Q9HD26; inhibition, % at 24.9 µM; 300,000 compounds, 0.92% hits;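 active means mean inhibition of at least 30% with at least half of replicates also reaching 30%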;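 further: 0% = DMSO neutral control and 100% = excess unlabeled competitor peptide PRC23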
PvdQ acylase = P. aeruginosa PvdQ acylase inhibition; 340,000 compounds, 0.063% hits; inhibition, % at 10 µM; purified PvdQ acylase, fluorescence plate reader; in the data active means inhibition above about 30%, passing the limit was not always enough;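 further: 0% = vehicle neutral wells and 100% = reference inhibitor wells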
CAL PDZ FP-2 = human CAL PDZ-peptide interaction inhibition | 330,000 compounds, 0.02% hits | purified CAL PDZ, TMR-peptide fluorescence polarization, 1 h | Q9HD26 | inhibition, % at 20 µM;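 active means highest replicate inhibition of at least 40%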;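 further: plate controls were DMSO neutral control wells for no effect and unlabeled competitor peptide control wells for full effect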
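Test system: tagged CAL PDZ domain / Buffer or medium: sodium phosphate/NaCl buffer pH 7.4 with TCEP, IgG, Thesit / Reagent: TMR-labelled reporter peptide T*-PRC34 bound in PDZ groove / Compound dosing: single point, 20 µM / Schedule: 1 h incubation at room temperature before polarization reading / Technique: fluorescence polarization (mP) / Benchmarks: unlabelled peptide, DMSO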
miR-122 sensor = miR-122 inhibition in Huh7 cells; activation (reporter increase), % at 12.5 µM; 340,000 compounds, 0.3% hits; Huh7 miR-122 Renilla luciferase sensor, 48 h; neutral wells = 0, positive control = 100; AID 602342;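 active means mean replicate activation score at least 90 and every replicate individually at or above 90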;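 further: higher luciferase means less miR-122 activity so hits act as miR-122 inhibitors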
* marks the source's active call; other numbers are inactive results; / = not tested or not shown; ! = repeats disagree; [ ] = remark or other dose.

SMILES	CAL PDZ FP-1	PvdQ acylase	CAL PDZ FP-2	miR-122 sensor
Cc1ccc(C(=O)NCCSc2ccccc2)cc1S(=O)(=O)Nc1ccccc1	/	-7.0	-1.5	94.4*
Cc1cc([N+](=O)[O-])nn1CC(=O)N/N=C/c1ccccc1O	9.6	-10.5	-0.8	-4.8
c1ccc(CNc2c(-c3cccc(SC4CCCCC4)c3)nc3ccccn23)cc1	-1.0	-5.9	1.3	1.7
COc1ccc(NS(=O)(=O)c2cc(NC(=O)c3cnccn3)ccc2OC)cc1Br	70.7*	-17.1	-1.4	32.5
N#CCC(=O)Nc1ccc(C(=O)OCC(=O)NCc2ccc3c(c2)OCO3)cc1	-0.9	-18.9	-0.7	/
O=C(Oc1ccc(Cl)c2cccnc12)N1CCCCC1	-2.4	-10.8	-3.1	-3.3
Cc1ccc(CN2CCSc3ccc(C(=O)NCCCN4CCN(C)CC4)cc32)cc1	/	-13.9	0.0	/
COc1ccc(S(=O)(=O)NCCc2ccncc2)cc1	63.0*	-17.6	-0.8	78.1
CCCCn1cnc2c(SCCc3ccccc3)nc(N)nc21	-4.4	-8.8	-1.4	-4.2
C[C@@H]1CN([C@H](C)CO)C(=O)c2cc(NC(=O)C3CCCCC3)ccc2O[C@H]1CN(C)C(=O)Nc1ccc2c(c1)OCO2	/	/	/	-6.6[16.7 µM]
Cn1cccc1CC(=O)N/N=C\c1ccccc1	3.0	10.3	-0.7	0.4
CN(CC(=O)NCc1ccc(F)cc1)CC(=O)Nc1ccc(Cl)c(C(F)(F)F)c1	/	10.7	0.1	-7.4
COc1cc(NS(=O)(=O)c2ccc(OC)c(C)c2C)c(OC)cc1Cl	-3.3	-17.9	-1.6	271.6*
O=C(COC(=O)c1c2c(nc3ccccc13)CCN(Cc1ccccc1)C2)Nc1c(F)cccc1F	/	-9.9	0.2	174.8*
CCOC(=O)c1cc(S(=O)(=O)NCCc2ccccc2)cn1C	-5.8	6.1	-2.7	113.9*
Cc1onc(-c2ccccc2)c1C(=O)N/N=C/c1cc(Br)c(Br)o1	-0.7	-11.4	-2.7	/
CCN1C(=O)CS/C1=N\S(=O)(=O)c1ccccc1	76.0*	-7.9	-0.2	5.4
C=C(C)CNC(=S)N/N=C/C1=CCC2CC1C2(C)C (stereo not given)	49.0*	-9.9	-0.4	/
COc1ccc(NS(=O)(=O)c2cc(NC(=O)c3cnccn3)ccc2N2CCCC2)cc1	-3.3	6.1	-0.8	104.1*
Cc1ccc(C)c(NC(=O)CSc2n[nH]c(-c3ccncc3)n2)c1	-0.9	-20.6	-0.8	3.3
CC1Cc2ccccc2N1S(=O)(=O)c1cccc(C(=O)Nc2cccnc2)c1 (stereo not given)	33.7*	-13.9	/	35.8
C[C@@H]1CN([C@@H](C)CO)C(=O)Cc2cc(NC(=O)CCCCCC(=O)Nc3ccccc3N)ccc2O[C@H]1CN(C)S(=O)(=O)c1ccc(F)cc1	/	/	/	-1.7[16.7 µM]
COc1ccc(Cl)cc1N(C(C)=O)c1nc(C)cc(C)c1C#N	/	-19.2	1.0	4.3
COc1cc(S(=O)(=O)N2CCOCC2)ccc1NC(=O)CSc1n[nH]c(=O)[nH]c1=O	0.0	7.1	-2.9	144.1*
Cc1c(O)c(=O)c2ccccc2n1C	1.0	-37.6	0.0	-2.5
SMILES	CAL PDZ FP-1	PvdQ acylase	CAL PDZ FP-2	miR-122 sensor
CCOC(=O)c1c(CN2CCOCC2)n(-c2ccccc2)c2cc(Br)c(O)cc12	-5.1	6.1	-0.7	2.8
CC(C)NC(=O)Nc1ccc2c(c1)CC(=O)N([C@H](C)CO)C[C@@H](C)[C@@H](CN(C)Cc1ccc(Oc3ccccc3)cc1)O2	/	/	/	96.6*[16.7 µM]
Cc1ccc(S(=O)(=O)N[C@H](C(=O)OCC(=O)NC(=O)C2CCCCC2)C(C)C)cc1	154.5*	-16.3	-0.6	5.0
O=C1C=C(c2ccccc2)C(c2ccccc2)C1 (stereo not given)	/	-8.4	47.8*	-4.1
COc1ccc(C(=O)NCC(=O)OCC(=O)c2cc(OC)c(OC)c(OC)c2)cc1OC	-1.3	-6.5	-1.7	/
Cc1cc(C)c2c(c1)OC(O)(C(F)F)CC2=O (stereo not given)	-2.5	-8.2	-2.6	-2.5
COc1ccc(CCN2CC(C(=O)NCC3(O)CCCCC3)CCC2=O)cc1 (stereo not given)	-3.2	-0.6	-1.5	-0.6
CC(Oc1ccccc1)C(=O)N=Nc1c(O)[nH]c2ccc([N+](=O)[O-])cc12 (stereo not given)	-3.2	-10.3	-1.7	232.0*
O=S(=O)(NCCc1ccncc1)c1ccc(Br)cc1	-3.2	-5.9	-1.0	192.3*
COc1cc(NC(=S)N2CCN(S(=O)(=O)c3ccc(F)cc3)CC2)cc(OC)c1	48.3*	-13.0	-1.7	/
COCC#Cc1ccc([C@@H]2[C@@H](CO)N3CCCCN(C(=O)CN(C)C)C[C@@H]23)cc1	/	/	/	8.6[16.7 µM]
CC(C)NC(=O)COC(=O)c1ccc(NS(=O)(=O)c2ccc3c(c2)OCCO3)cc1	-3.1	8.4	0.8	279.7*
CC(C)c1nc(NCCO)c2nnn(Cc3ccccc3)c2n1	-0.7	-10.2	-2.2	/
Cc1ccc(CSc2nnc(SCC(=O)N/N=C/c3ccc(C(=O)O)cc3)s2)cc1	-1.7	-6.0	-2.5	-2.8

Assay outcomes deposited in PubChem BioAssay by Broad Institute.
